ChEMBL document CHEMBL3785060, “Nitric Oxide Inhibitory Activity and Absolute Configurations of Arylalkenyl α,β-Unsaturated δ/γ-Lactones from Cryptocarya concinna” (J Nat Prod, 2016)
pIC50: −log10 of the molar value.

Assays:
RAW264.7 = assay: Antiinflammatory activity in mouse RAW264.7 cells assessed as inhibition of LPS-induced nitric oxide production after 18 hrs by Griess assay; type: functional, cell-based; settings: RAW264.7, 18 h
Summary of the method: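 LPS-stimulated RAW 264.7 macrophages. Cell viability was first checked by MTT at concentrations up to 100 μM, so that NO inhibition could be separated from cytotoxicity. N-monomethyl-L-arginine served as positive control. Each experiment was run in triplicate. IC50 is given as mean ± SD of three independent experiments.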

[1] = Cytotoxicity against mouse RAW264.7 cells assessed as cell survival up to 100 uM by MTT assay; type: cell-based; settings: read-out: Survival
Summary of the method: (§1)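 RAW 264.7 macrophages were screened by MTT before the LPS-induced NO assay to rule out cytotoxicity. Concentrations went up to 100 μM, including 50 μM, and the read-out was percent cell survival. All experiments were run in triplicate.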

[2] = Cytotoxicity against mouse RAW264.7 cells assessed as cell survival at 50 uM by MTT assay; type: cell-based; settings: read-out: Survival; summary of the method: as §1

| SMILES | pIC50 (RAW264.7) | viability [1] [%] | viability at 50 µM [2] [%] |
| --- | --- | --- | --- |
| CC(=O)O[C@H](C[C@H](C[C@H](O)/C=C/c1ccccc1)OC(C)=O)C[C@H]1CC=CC(=O)O1 | < 4.30 |  |  |
| CC(=O)O[C@H](C[C@@H](O)C/C=C1/C=CC(=O)O1)C[C@H](O)/C=C/c1ccccc1 | 5.12 | > 90 |  |
| CC(=O)O[C@H](C[C@@H](O)C[C@@H]1OC(=O)C=C[C@@H]1O)C[C@H](O)/C=C/c1ccccc1 |  |  | < 15 |
| CNC(=N)NCCC[C@H](N)C(=O)O [TILARGININE] | 4.35 |  |  |
| O=C1C=CC[C@H](C[C@@H]2C[C@H](O)C[C@H](/C=C/c3ccccc3)O2)O1 | 5.38 | > 90 |  |
| O=C1C=CC[C@H](C[C@H](O)C[C@@H](O)C[C@H](O)/C=C/c2ccccc2)O1 | 5.49 | > 90 |  |
| CC(=O)O[C@H](C[C@@H](O)C[C@H](O)/C=C/c1ccccc1)C[C@H]1CC=CC(=O)O1 | < 4.30 | > 90 |  |
| CC(=O)O[C@H](C[C@@H](O)C[C@H]1CC=CC(=O)O1)C[C@H](O)/C=C/c1ccccc1 | < 4.30 |  |  |
| CC(=O)O[C@H](C[C@@H](O)C[C@H](O)/C=C/c1ccccc1)C[C@@H]1OC(=O)C=C[C@@H]1O | 4.56 | > 90 |  |
| CC(=O)O[C@@H](C/C=C1/C=CC(=O)O1)C[C@@H](O)C[C@H](O)/C=C/c1ccccc1 | 5.47 | > 90 |  |
| O=C1C=C[C@H](O)[C@H](C[C@H](O)C[C@@H](O)C[C@H](O)/C=C/c2ccccc2)O1 | 4.86 | > 90 |  |
